ROMK primary: ROMK potassium channel modulators, primary screen, cell-based, thallium flux, MLSMR library; ATP-sensitive inward rectifier potassium channel 1 (Homo sapiens), P48048; 130,000 compounds, 2% hits; AID 1918, 2009; B-score at 10 µM; Tet-inducible ROMK, thallium flux fluorescence; actives lie on both sides;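 active = signal ratio slope over the read window, or its plate-corrected B-score, at least 3 SD from the plate mean, either direction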;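 also: B-score of the F/F0 ratio slope over 7 to 12 s after thallium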
KCC2 mod: KCC2 cotransporter modulators, thallium flux, primary screen, cell-based, HEK293 KCC2, FluoZin-2 fluorescence, MLSMR. B-score of Tl+ flux slope (higher = more flux/activation; lower = inhibition) at 10 µM. KCC2 cells, thallium flux FluoZin-2 fluorescence. Solute carrier family 12 member 5 (Homo sapiens), Q9H2X9. 190,000 compounds, 2.2% hits;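 active = thallium flux slope and its plate-corrected score both differing from the plate sample mean at a set confidence after two filtering rounds, in either direction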;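 also: slope of fluorescence scaled to starting intensity during 10 to 20 s after thallium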
Target sequence (Q9H2X9 whole entry, looked up): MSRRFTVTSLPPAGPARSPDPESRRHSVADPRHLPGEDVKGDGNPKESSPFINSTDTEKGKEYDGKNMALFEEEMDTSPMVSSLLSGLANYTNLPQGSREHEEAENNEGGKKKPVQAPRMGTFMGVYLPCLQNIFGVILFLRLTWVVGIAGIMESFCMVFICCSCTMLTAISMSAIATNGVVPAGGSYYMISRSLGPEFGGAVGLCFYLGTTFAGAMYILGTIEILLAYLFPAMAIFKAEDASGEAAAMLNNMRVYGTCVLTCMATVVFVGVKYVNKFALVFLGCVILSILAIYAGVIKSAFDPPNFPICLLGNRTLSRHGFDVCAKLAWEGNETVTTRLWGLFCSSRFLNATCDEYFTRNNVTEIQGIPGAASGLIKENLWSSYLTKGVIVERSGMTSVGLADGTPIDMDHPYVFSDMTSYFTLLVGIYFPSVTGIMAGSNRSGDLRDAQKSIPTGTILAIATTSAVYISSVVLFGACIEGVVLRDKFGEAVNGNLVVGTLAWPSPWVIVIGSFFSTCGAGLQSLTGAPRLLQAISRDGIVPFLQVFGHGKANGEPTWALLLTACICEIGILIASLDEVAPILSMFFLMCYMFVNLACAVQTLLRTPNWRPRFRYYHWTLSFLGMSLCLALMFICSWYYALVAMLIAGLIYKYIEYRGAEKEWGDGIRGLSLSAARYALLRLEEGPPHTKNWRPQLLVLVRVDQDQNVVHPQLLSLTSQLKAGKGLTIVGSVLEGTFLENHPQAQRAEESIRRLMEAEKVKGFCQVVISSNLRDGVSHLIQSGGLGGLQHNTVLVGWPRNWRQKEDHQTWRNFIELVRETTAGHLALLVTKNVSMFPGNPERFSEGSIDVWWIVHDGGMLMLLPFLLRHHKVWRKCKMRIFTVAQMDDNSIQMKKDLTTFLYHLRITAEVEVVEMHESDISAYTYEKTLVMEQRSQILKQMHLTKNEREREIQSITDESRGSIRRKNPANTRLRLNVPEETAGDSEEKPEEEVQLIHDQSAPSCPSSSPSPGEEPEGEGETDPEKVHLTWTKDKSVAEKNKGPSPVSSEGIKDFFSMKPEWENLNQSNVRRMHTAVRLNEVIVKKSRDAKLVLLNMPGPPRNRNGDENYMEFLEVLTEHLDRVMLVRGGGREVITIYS
b-catenin transl: modulators of beta-catenin nuclear translocation, primary screen, imaging, HeLa cells, immunofluorescence, high-content | AID 1665, 2009 | nuclear translocation activity, % at 5 µM | 190,000 compounds, 0.3% hits;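 active = nuclear translocation activity above 50% at 5 µM, with a well cell count of 50 or more; inconclusive = wells under 50 cells across six images, flagged as toxic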;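 also: per-cell ratio of nuclear to cytoplasmic median beta-catenin stain intensity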
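Read-out: Nuclear/cytoplasmic beta-catenin signal ratio, % activation | Assay system: Human HeLa cell line | Times: 24 h compound exposure at 37°C, 5% CO2 | Signal: Fluorescence imaging of beta-catenin antibody stain plus DAPI | Dosing: 5 µM primary, 0.02–20 µM confirmation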
Redox H2O2 prof: compounds producing H2O2 with reducing agent – biochemical, NIH compound library profiling, artefact control for MLSCN library redox annotation, primary screen. DTT-dependent redox cycling H2O2, phenol red/HRP absorbance; 100% = 100 µM peroxide control, 0% = buffer. activation, % at 10 µM. 200,000 compounds, 0.03% hits. AID 878, 2007;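 active = activation of at least 50% relative to the plate's high and low controls in the primary single-dose screen; inactive = activation below 50%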;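 also: compound incubated with DTT at 0.8 mM final as the reducing agent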
MT stabilizer: microtubule stabilizers in HeLa cells, primary screen, imaging, high-content imaging; HeLa tubulin immunostaining HCS, 24 h; share of cells brighter than vehicle mean+2SD; % tubulin-high responders, % at 10 µM; 200,000 compounds, 0.83% hits; AID 2205, 2009;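 active = plate Z-score above 3 for both tubulin-high and condensed-nucleus cell shares, with cell loss under 80%, at 10 µM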;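 also: anti alpha tubulin signal scored within the nucleus-defined area of each cell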
KCC2 secondary: KCC2 modulators in sodium-free buffer, confirmation, cell-based, HEK293 KCC2, thallium flux, secondary assay | shares compounds with KCC2 mod | FluoZin2 fluorescence; active compounds read high | normalised thallium flux (F/F0 slope) at 10 µM | 3,700 compounds, 15% hits | AID 1713, 2009;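 active = thallium flux slope above the same plate's solvent-only control mean plus 3 SD; inconclusive = the two replicate wells disagree; inactive = no significant difference from solvent-only control wells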
KCC2 bumet counter: thallium flux persisting under bumetanide in KCC2 cells, confirmation, counter-screen for KCC2 modulator project, cell-based, HEK293 KCC2, FluoZin2, secondary assay 3. normalized thallium flux at 10 µM. shares compounds with KCC2 mod. HEK293-KCC2 + bumetanide/ouabain; active compounds read high. 3,700 compounds, 49% hits;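 active = thallium entry rate above the same plate's blocked-transporter control wells by more than 3 SD; inconclusive = the two repeat wells disagree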;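 also: raw slope of fluorescence over initial fluorescence between 10 and 20 s after thallium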
KCC2 secondary2: KCC2 modulators without ouabain present, confirmation, cell-based, HEK293 KCC2, thallium flux, FluoZin2, secondary assay 2; shares compounds with KCC2 mod; thallium flux FluoZin2 fluorescence; actives lie on both sides; F/F0 rise rate, 10–20 s post-thallium; normalized thallium flux at 10 µM; 3,700 compounds, 23% hits;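 active = thallium flux slope more than 3 SD above or below the plate's solvent-only control mean, mostly below; inconclusive = the two repeat wells disagreed; inactive = no significant shift from solvent-only controls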
HEK counter1: thallium flux modulation in parental HEK cells, confirmation, counter-screen for KCC2 modulator project, cell-based, counterscreen 1 | thallium flux rate (normalised fluorescence) at 10 µM | 3,700 compounds, 46% hits | HEK293 parental cells, thallium flux FluoZin2, ouabain; baseline-ratio fluorescence slope, 10–20 s after thallium | shares compounds with KCC2 mod;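 active = thallium flux rate significantly above the same plate's solvent-only control wells, beyond their mean plus 3 SD; inconclusive = the two replicate wells gave conflicting results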
KCC2 retest ouab: KCC2 inhibitors and activators, ouabain retest, confirmation, HEK-KCC2 cells; shares compounds with KCC2 mod; HEK293-KCC2, thallium flux FluoZin2 fluorescence; bidirectional: low = inhibitor, high = activator; raw Tl+ flux slope (below DMSO = inhibition, above = activation) at 10 µM; 3,700 compounds, 48% hits;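 active = thallium flux slope beyond 3 SD from same-plate DMSO control mean in most replicates, usually higher, sometimes lower; inconclusive = repeat tests gave conflicting results; inactive = no significant difference from controls in most replicates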;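 also: slope of initial-normalized fluorescence between seconds 10 and 20 after thallium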
HEK counter2: native HEK Tl+ uptake effects, second counter-screen – HEK cells, counterscreen 2, counter-screen for KCC2 modulator project, confirmation. HEK293 parental, thallium flux FluoZin-2 fluorescence slope. thallium flux slope at 10 µM. 3,700 compounds, 33% hits. shares compounds with KCC2 mod. AID 1718, 2009;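 active = thallium flux slope above the same plate's solvent-control mean plus 3 SD in both duplicate wells; inconclusive = duplicate wells that disagreed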;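 also: run without ouabain in cells lacking the KCC2 cotransporter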
Each line names hits and unclear results; the compound was inactive in the other large screens (follow-up assays come after a bar, where shown). The list is not random: actives were taken first. Their share in the collection is about 3.7%.

Cc1nnc(SCC(=O)NCC(=O)Nc2ccc(F)c(F)c2F)n1Cc1ccccc1	none
Cc1ccccc1OCC(=O)NNC(=O)Nc1ccccc1	none (no result: ROMK primary)
CCCN(C(=O)CSc1cc(-c2ccccc2)c2ccc(OC)cc2n1)C1CCS(=O)(=O)C1 (stereo not drawn)	none (no result: ROMK primary)
CCCCn1nnc(NC(=O)c2ccc(-c3ccccc3[N+](=O)[O-])o2)n1	none
Cc1ccc(-c2csc(NC(=O)C3CC(=O)N(Cc4ccco4)C3)n2)cc1 (stereo not drawn)	none
Cc1ccc(/C=C2/SC(=O)NC2=S)o1	KCC2 mod 94 | KCC2 secondary inconclusive | KCC2 bumet counter 0.07 | KCC2 secondary2 0.098 | HEK counter1 0.1 | KCC2 retest ouab 0.094 | HEK counter2 0.099
CCCCOC(=O)c1cc(-c2ccc(/C=N/n3cnnc3)o2)ccc1Cl	none (no result: ROMK primary, b-catenin transl)
Fc1ccc(NC(=S)Nc2ccc(Cl)cc2Cl)cc1	KCC2 mod 4.46 | KCC2 secondary inactive | KCC2 bumet counter 0.0417 | KCC2 secondary2 inactive | HEK counter1 0.0161 | KCC2 retest ouab inconclusive | HEK counter2 0.0131
COc1cccc(NC(=S)N/N=C2\CC3CCC2(C)C3(C)C)c1 (stereo not drawn)	KCC2 mod 10.9 | KCC2 secondary inactive | KCC2 bumet counter 0.0272 | KCC2 secondary2 inconclusive | HEK counter1 0.0244 | KCC2 retest ouab 0.031 | HEK counter2 0.0301
Cc1c(C(=O)NCc2ccccn2)oc2ccc(S(=O)(=O)N3CCOCC3)cc12	KCC2 mod 5.2 | KCC2 secondary inactive | KCC2 bumet counter inconclusive | KCC2 secondary2 inconclusive | HEK counter1 inactive | KCC2 retest ouab inactive | HEK counter2 inactive
Cc1sc2ncn(CC(=O)NCCCC(=O)N3CCN(Cc4ccc5c(c4)OCO5)CC3)c(=O)c2c1C	none
O=C(COC(=O)c1cccs1)NCC1CCCCC1	none
O=S(=O)(NCc1csc(-c2ccccc2)n1)c1ccc(Cl)s1	KCC2 mod -5.7 (no result: ROMK primary, b-catenin transl) | KCC2 secondary inactive | KCC2 bumet counter 0.014 | KCC2 secondary2 0.022 | HEK counter1 inactive | KCC2 retest ouab 0.016 | HEK counter2 inconclusive
COCCN1C(=O)c2cc(C(=O)Nc3ccc(OC)c(OC)c3)ccc2C1Nc1ccc(OC)c(OC)c1 (stereo not drawn)	none
COc1ccc(CCNC(=S)NC(=O)c2c(-c3ccccc3Cl)noc2C)cc1OC	none (no result: Redox H2O2 prof, MT stabilizer)
O=C(/C=C/c1ccc(F)cc1)NC(=S)N1CCN(Cc2ccccc2)CC1	KCC2 mod 40 (no result: ROMK primary, Redox H2O2 prof, MT stabilizer) | KCC2 secondary inactive | KCC2 bumet counter 0.042 | KCC2 secondary2 inactive | HEK counter1 0.03 | KCC2 retest ouab 0.031 | HEK counter2 0.026
CNc1nc(OC)nc(N(C#N)CN2C(=O)c3ccccc3S2(=O)=O)n1	none
COc1ccc2c(-c3ccccc3)cc(SC(C)C(N)=O)nc2c1 (stereo not drawn)	KCC2 mod 5.47 | KCC2 secondary inactive | KCC2 bumet counter 0.00805 | KCC2 secondary2 inactive | HEK counter1 0.0143 | KCC2 retest ouab inactive | HEK counter2 inconclusive
O=C(CSc1nc2ccccc2s1)Nc1ccc(Cl)c(S(=O)(=O)N2CCOCC2)c1	none (no result: ROMK primary)
CCCCC(=O)NC(=S)NNC(=O)c1ccc(Cl)cc1Cl	KCC2 mod 33 | KCC2 secondary 0.0099 | KCC2 bumet counter 0.069 | KCC2 secondary2 0.04 | HEK counter1 0.048 | KCC2 retest ouab 0.057 | HEK counter2 0.029
COc1ccc(/C=C/C(=O)NC(=S)NNC(=O)c2cccs2)cc1	KCC2 mod 12 | KCC2 secondary inactive | KCC2 bumet counter 0.023 | KCC2 secondary2 inactive | HEK counter1 0.022 | KCC2 retest ouab 0.037 | HEK counter2 0.021
O=C(Cn1cccn1)c1ccccc1	none
N#Cc1nc(-c2ccco2)oc1N1CCC(Cc2ccccc2)CC1	none (no result: KCC2 mod, b-catenin transl) | KCC2 secondary inactive | KCC2 bumet counter inactive | KCC2 secondary2 0.0251 | HEK counter1 inactive | KCC2 retest ouab inconclusive | HEK counter2 inactive
C=CCn1c(O)c(N=NC(=S)Nc2ccc(OC)cc2)c2ccccc21	KCC2 mod 53 | KCC2 secondary inactive | KCC2 bumet counter 0.061 | KCC2 secondary2 0.064 | HEK counter1 0.059 | KCC2 retest ouab 0.058 | HEK counter2 0.05
O=C(CSCc1ccc(F)cc1)N1CCN(c2ccc(F)cc2)CC1	KCC2 mod -3.55 (no result: ROMK primary) | KCC2 secondary inactive | KCC2 bumet counter inconclusive | KCC2 secondary2 inactive | HEK counter1 inactive | KCC2 retest ouab 0.0165 | HEK counter2 inactive
CCOC(=O)c1ccc(NC(=O)COC)cc1	none (no result: ROMK primary, KCC2 mod, b-catenin transl)
CCCc1cc(C(=O)NNC(=S)Nc2cccc(C)c2)cs1	KCC2 mod 31 (no result: ROMK primary) | KCC2 secondary inactive | KCC2 bumet counter 0.083 | KCC2 secondary2 0.063 | HEK counter1 0.077 | KCC2 retest ouab 0.065 | HEK counter2 0.044
CC(C)CC(=O)Nc1ccc(-c2nc3ccccc3c(=O)[nH]2)cc1	none
CC(C)(C)NC(=O)C(=O)NNC(=O)c1cccc(Br)c1	KCC2 mod 33 | KCC2 secondary 0.0096 | KCC2 bumet counter 0.054 | KCC2 secondary2 0.047 | HEK counter1 0.047 | KCC2 retest ouab 0.05 | HEK counter2 0.028
CC(C)c1ccc(/C=N/NC(=O)c2ccccn2)cc1	none (no result: ROMK primary, Redox H2O2 prof, MT stabilizer)
O=C(NCCOc1ccccc1F)c1ccccc1SCc1ccc(F)cc1	KCC2 mod -6.2 (no result: b-catenin transl) | KCC2 secondary inactive | KCC2 bumet counter inactive | KCC2 secondary2 0.022 | HEK counter1 inactive | KCC2 retest ouab 0.012 | HEK counter2 inactive

From PubChem
